# Experimental data taken from ChEMBL document CHEMBL1153071, “Synthesis, biological evaluation, and SAR study of novel pyrazole analogues as inhibitors of Mycobacterium tuberculosis: part 2. Synthesis of rigid pyrazolones” (Bioorg Med Chem, 2009).
# Test system: Mycobacterium tuberculosis
# Test: Antimycobacterial activity against Mycobacterium tuberculosis
# Format: functional
# Settings: not given
# Method in brief: (§1)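 Strain H37Rv ATCC 27294, kept on Löwenstein-Jensen slants and grown for inoculum in 7H9 broth with 10% ADC. Twofold agar dilution on Middlebrook 7H11 with 10% OADC, compound 0.0312–64 μg/mL. Each well received 10 μL of 1.5×10^5 cfu/mL (final 1.5×10^3 per well). Incubated 21–28 days. MIC (μg/mL) is the lowest concentration completely inhibiting visible growth.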
row,SMILES,MIC
1,Cc1[nH]n(-c2ccc(Br)cc2)c(=O)c1C(=O)c1ccc(Cl)cc1,4 µg/mL
2,Cc1[nH]n(-c2ccc(F)cc2)c(=O)c1C(=O)c1ccc(Cl)cc1,4 µg/mL
3,Cc1[nH]n(-c2ccc(Cl)cc2)c(=O)c1C(=O)c1ccc(Cl)cc1,4 µg/mL
4,Cc1nn(-c2ccccc2)c(O)c1C(=O)c1ccc(Cl)cc1,4 µg/mL

# Test system: Mycobacterium tuberculosis
# Test: Antimycobacterial activity against Mycobacterium tuberculosis H37Rv ATCC 27294 after 21 to 28 days by twofold agar dilution method
# Format: functional
# Settings: not given
# Method in brief: as §1
row,SMILES,MIC
1,CCCN(C)/C(=C1\C(=O)N(c2ccc(Cl)cc2)N=C1C)c1ccc(Cl)cc1,64 µg/mL
2,CC1=NN(c2ccc(Cl)cc2)C(=O)/C1=C\N(C)C,> 64 µg/mL
3,CC1=NN(c2ccc(Cl)cc2)C(=O)/C1=C\N1CCN(c2ccccc2)CC1,64 µg/mL
4,CC1=NN(c2ccc(Cl)cc2)C(=O)/C1=C(/c1ccc(Cl)cc1)N1CCOCC1,4 µg/mL
5,CC(=O)N1CCN(/C=C2\C(=O)N(c3ccc(Cl)cc3)N=C2C)CC1,64 µg/mL
6,CC1=NN(c2ccc(Cl)cc2)C(=O)/C1=C(/c1ccc(Cl)cc1)N1CCSCC1,8 µg/mL
7,CC1=NN(c2ccc(Cl)cc2)C(=O)/C1=C\N1CCN(CCO)CC1,64 µg/mL
8,CC1=NN(c2ccc(Cl)cc2)C(=O)/C1=C(/c1ccc(Cl)cc1)N1CCC(C)CC1,64 µg/mL
9,CC1=NN(c2ccccc2)C(=O)/C1=C(/c1ccc(Cl)cc1)N1CCN(C)CC1,8 µg/mL
10,CC1=NN(c2ccccc2)C(=O)/C1=C(/c1ccc(Cl)cc1)N1CCOCC1,16 µg/mL
11,CC1=NN(c2ccc(Cl)cc2)C(=O)/C1=C(/c1ccc(Cl)cc1)N1CCN(C)CC1,4 µg/mL
12,CC1=NN(c2ccc(Cl)cc2)C(=O)/C1=C(/c1ccc(Cl)cc1)N1CCCCC1,> 64 µg/mL
13,CC1=NN(c2ccc(Cl)cc2)C(=O)/C1=C(/c1ccc(Cl)cc1)N(C)C,16 µg/mL
14,CC1=NN(c2ccccc2)C(=O)/C1=C(/c1ccc(Cl)cc1)N1CCSCC1,8 µg/mL
15,CC1=NN(c2ccccc2)C(=O)/C1=C(/c1ccc(Cl)cc1)N(C)C,32 µg/mL
16,CC1=NN(c2ccc(Cl)cc2)C(=O)/C1=C\Nc1ccccc1,64 µg/mL
17,CC1=NN(c2ccc(Cl)cc2)C(=O)/C1=C\N1CCOCC1,64 µg/mL
18,CC1=NN(c2ccc(Cl)cc2)C(=O)/C1=C\N1CCN(C)CC1,64 µg/mL

# Test system: not listed separately
# Test: Cytotoxicity against african green monkey Vero cells
# Format: cell-based
# Settings: chlorocebus sabaeus
row,SMILES,CC50
1,CC1=NN(c2ccc(Cl)cc2)C(=O)/C1=C(/c1ccc(Cl)cc1)N1CCSCC1,4.86 µg/mL
2,CC1=NN(c2ccccc2)C(=O)/C1=C(/c1ccc(Cl)cc1)N1CCN(C)CC1,5.58 µg/mL
3,CC1=NN(c2ccc(Cl)cc2)C(=O)/C1=C(/c1ccc(Cl)cc1)N1CCN(C)CC1,5.49 µg/mL
4,CC1=NN(c2ccccc2)C(=O)/C1=C(/c1ccc(Cl)cc1)N1CCSCC1,5.71 µg/mL
